Published values collected from several papers.
Lines come from different studies, so protocols differ.
Target: Cyclin-dependent kinase 14 (CDK14, Homo sapiens, UniProt O94921)

| test | conditions | remaining binding | SMILES |
| --- | --- | --- | --- |
| cell-free assay, competition with immobilised ligand | 1 µM | 100% | O=C(N1CCS(=O)(=O)CC1)N1C[C@H](c2ccc(OC(F)(F)F)cc2)C[C@H](c2nc(C3CC3)no2)C1 |
| binding, competition with immobilised ligand | 1 µM | 99% | O=C(Nc1c[nH]nc1C(=O)NC1CCNCC1)c1cc(F)cc(F)c1 |
| binding | 1 µM | 88% | c1cnn2ncc(-c3ccnc(N4CCC45COC5)n3)c2c1 |
| cell-free assay, competition with immobilised ligand | 5 µM | 68% | FC(F)(F)Oc1cccc(-c2cnc3ccc(-c4ccncc4)nn23)c1 |
| binding | 1 µM | 91% | Cc1cnn2ncc(-c3ccnc(N(C)C)n3)c2c1 |
| binding, competition with immobilised ligand | 1 µM | 100% | Cc1cnc(Nc2ccc(C(=O)N3CCC(N4CCCC4)CC3)cc2)nc1-c1cc2ccccc2s1 |
| binding, competition with immobilised ligand | 1 µM | 91% | O=C(N[C@H]1CCCCC/C=C\C2C[C@@]2(C(=O)O)NC(=O)[C@@H]2C[C@@H](Oc3ccncc3)CN2C1=O)OC1CCCC1 (stereo partly shown) |
| binding | 1 µM | 89% | CN(C)c1nccc(-c2cnn3ncccc23)n1 |
| binding, competition with immobilised ligand | 1 µM | 94% | COc1cnc(Nc2cccc(S(N)(=O)=O)c2)nc1N1CCN(c2ccccc2)CC1 |
| binding | 1 µM | 100% | N[C@H]1CCN(c2nccc(-c3cnn4ncccc34)n2)C1 |
| cell-free assay, competition with immobilised ligand | 1 µM | 100% | CC(=O)N1CCC(c2ccc(C(=O)NC3=NCCN3)cc2C(F)(F)F)CC1 |
| binding, competition with immobilised ligand | 1 µM | 37% | O=C(NCCCN1CCOCC1)c1ccc(Nc2ncc(Cl)c(-c3ccc(Cl)s3)n2)cc1 |
| cell-free assay, competition with immobilised ligand | 1 µM | 100% | Cc1nc(C2CCN(C(=O)c3ccc(OC(F)(F)F)cc3N)CC2)c2ncc(N3CCN(C)CC3)cc2n1 |
| binding, competition with immobilised ligand | 10 µM | 90% | c1cncc(-c2cccc(Nc3nccc(NC4CCCCC4)n3)c2)c1 |
| cell-free assay, competition with immobilised ligand | 1 µM | 93.8% | Cc1cc(NC(=O)c2cccc(S(F)(F)(F)(F)F)c2)cc(-n2ccn3nc(-c4cccnc4)cc23)c1 |
| binding | 1 µM | 93% | CN(CCCC(F)(F)F)c1nccc(-c2cnn3ncccc23)n1 |
| cell-free assay, competition with immobilised ligand | 1 µM | 100% | CNCc1ccccc1-c1csc([C@H](C)Nc2nc(C)nc3cc(OC)c(OC)cc23)c1 |
| binding | 1 µM | 100% | CN(c1nccc(-c2cnn3ncccc23)n1)C1CC1 |
| binding, competition with immobilised ligand | 1 µM | 100% | O=C(c1ccc(Nc2nccc(-c3cc4ccccc4s3)n2)cc1)N1CCC(N2CCCC2)CC1 |
